Legend:
[1] = melting temperature; fluorescence melt of hairpins on a sequencing array, two-state fit, raised by 9.35 °C to match UV melts; details: sodium 0.088 M
How it was run: (§1)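 Library hairpins on a sequenced MiSeq flow cell carried annealed Cy3 and quencher oligos, and their Cy3 fluorescence was imaged in 50 mM Na-HEPES pH 8.0 with 25 mM NaCl, in 2.5 °C steps up to 60 °C. Signals were normalised to Cy3 before quenching and to control constructs. Melting temperature and folding enthalpy were obtained from bootstrapped two-state fits, combined by inverse-variance weighting across four replicates, and the fitted temperatures were then raised by 9.35 °C to match UV melts.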

[2] = folding enthalpy; higher = less favourable; fluorescence melt of hairpins on a sequencing array, two-state fit; details: sodium 0.088 M
How it was run: as §1

Sequence | Tm [1] | folding enthalpy [2]
CGAACGCGGAAACGCTCG (((..(((....)))))) | 40.5 °C | -17.2 kcal/mol
CGAACGGAAACGTAATCG ((((((....)))..))) | 24.5 °C | -8.82 kcal/mol
CGAAGACGGAAACGTTCG (((..(((....)))))) | 39 °C | -13.8 kcal/mol
CGAATACGGAAACGTTCG (((..(((....)))))) | 34 °C | -24.9 kcal/mol
CGACACGGAAACGTCTCG (((.(((....))).))) | 35.9 °C | -26.8 kcal/mol
CGACAGCGGAAACGCTCG (((..(((....)))))) | 40.3 °C | -12.9 kcal/mol
CGACATCGGAAACGATCG (((..(((....)))))) | 34 °C | -12.7 kcal/mol
CGACCACGGAAACGTTCG (((..(((....)))))) | 30.5 °C | -12.3 kcal/mol
CGACCGCGGAAACGCTCG (((..(((....)))))) | 34 °C | -11.2 kcal/mol
CGACCGGAAACGGTCTCG ((((((....)))..))) | 38 °C | -8.29 kcal/mol
CGACGCGGAAACGCCTCG (((.(((....))).))) | 41.5 °C | -23.9 kcal/mol
CGACTCGGAAACGATTCG (((.(((....))).))) | 42.5 °C | -41 kcal/mol
CGACTGAAAAGTCG (((((....))))) | 58.5 °C | -26.5 kcal/mol
CGACTGCGGAAACGCTCG (((..(((....)))))) | 32.7 °C | -12.5 kcal/mol
CGAGCGGAAACGCACTCG ((((((....)))..))) | 37.6 °C | -15.8 kcal/mol
CGAGCGGAAACGCGTTCG ((((((....)))..))) | 49.9 °C | -12.6 kcal/mol
CGAGTACGGAAACGTTCG (((..(((....)))))) | 36.6 °C | -20.4 kcal/mol
CGAGTCGGAAACGATTCG (((.(((....))).))) | 50.4 °C | -47.2 kcal/mol
CGAGTGAAAACTCG (((((....))))) | 54.6 °C | -24.6 kcal/mol
CGATCCCGGAAACGGTCG (((..(((....)))))) | 30.7 °C | -19.9 kcal/mol
CGATCCGGAAACGGGTCG (((.(((....))).))) | 57.2 °C | -38.8 kcal/mol
CGATCGAAAGATCG (((((....))))) | 59.9 °C | -30.4 kcal/mol
CGATCGGAAACGAAGTCG ((((((....)))..))) | 25.6 °C | -11.7 kcal/mol
CGATCGGAAACGACATCG ((((((....)))..))) | 32 °C | -24 kcal/mol

Sequence | Tm [1] | folding enthalpy [2]
CGATCGGAAACGACTCG ((((((....))).))) | 40.7 °C | -31 kcal/mol
CGATCGGAAACGAGCTCG ((((((....)))..))) | 29.8 °C | -11.5 kcal/mol
CGATCGGAAACGATGTCG ((((((....)))..))) | 39.5 °C | -13.6 kcal/mol
CGATGCCGGAAACGGTCG (((..(((....)))))) | 32.7 °C | -10 kcal/mol
CGATTCGGAAACGAGTCG (((.(((....))).))) | 50.8 °C | -43.6 kcal/mol
CGCAACGGAAACGTCGCG (((.(((....))).))) | 52.1 °C | -42.6 kcal/mol
CGCAACGGAAACGTGCG (((.(((....)))))) | 56.5 °C | -31.8 kcal/mol
CGCAAGCGGAAACGCGCG (((..(((....)))))) | 56.9 °C | -22 kcal/mol
CGCAATCGGAAACGAGCG (((..(((....)))))) | 42.4 °C | -25.4 kcal/mol
CGCACACGGAAACGTGCG (((..(((....)))))) | 52.9 °C | -22 kcal/mol
CGCACGGAAACGTTGGCG ((((((....)))..))) | 45.4 °C | -37.8 kcal/mol
CGCCAACGGAAACGTGCG (((..(((....)))))) | 45.5 °C | -26 kcal/mol
CGCCAGCGGAAACGCGCG (((..(((....)))))) | 50.6 °C | -23.4 kcal/mol
CGCCCCGGAAACGGAGCG (((.(((....))).))) | 56.5 °C | -39.3 kcal/mol
CGCCCCGGAAACGGTGCG (((.(((....))).))) | 53.9 °C | -49.4 kcal/mol
CGCCCGCGGAAACGCGCG (((..(((....)))))) | 42.4 °C | -8.68 kcal/mol
CGCCGCCGGAAACGGGCG (((..(((....)))))) | 51.9 °C | -16.5 kcal/mol
CGCCGCGGAAACGCTGCG (((.(((....))).))) | 57.6 °C | -37.6 kcal/mol
CGCCTCGGAAACGACGCG (((.(((....))).))) | 45.7 °C | -33.9 kcal/mol
CGCCTCGGAAACGATGCG (((.(((....))).))) | 49.9 °C | -48 kcal/mol
CGCCTTCGGAAACGAGCG (((..(((....)))))) | 36.3 °C | -13.6 kcal/mol
CGCGACGGAAACGTGCG (((.(((....)))))) | 55.3 °C | -28.3 kcal/mol
CGCGCGGAAACGCAAGCG ((((((....)))..))) | 56.8 °C | -34 kcal/mol
CGCGCGGAAACGCACGCG ((((((....)))..))) | 57.1 °C | -22.1 kcal/mol

Reference: the array DNA melting data of Ke et al. (doi:10.1101/2024.01.08.574731)
